Bioassay records (PubChem)
SENP8 block-1 – blocks the human protease SENP8; inhibition, % at 10 µM; Q96LD8; AID 2540; hit rate 1.2% among 330,000; purified SENP8, Z-RLRGG-aminoluciferin cleavage, luminescence; in the data active means inhibition above about 50%
SENP7 block – inhibitors of human SENP7 protease; Q9BQF6; recombinant SENP7, Z-RLRGG-aminoluciferin luminescence, 40 min; inhibition, % at 5 µM; hit rate 1.5% among 330,000;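 active means inhibition above about 50% at the single test dose, limit read from the data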;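 further: plate controls were DMSO with enzyme for no effect and no enzyme buffer wells for full effect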
Target sequence (Q9BQF6 706-1050 limits assumed): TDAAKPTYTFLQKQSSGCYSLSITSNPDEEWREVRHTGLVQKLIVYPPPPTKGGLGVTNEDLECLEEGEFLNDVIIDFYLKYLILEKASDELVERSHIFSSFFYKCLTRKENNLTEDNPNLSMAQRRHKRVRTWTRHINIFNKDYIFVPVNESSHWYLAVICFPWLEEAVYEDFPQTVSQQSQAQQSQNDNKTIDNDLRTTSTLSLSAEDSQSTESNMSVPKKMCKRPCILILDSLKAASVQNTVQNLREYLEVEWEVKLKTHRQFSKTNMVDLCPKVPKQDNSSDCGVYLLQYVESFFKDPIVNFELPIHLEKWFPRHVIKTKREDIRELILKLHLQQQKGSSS
SENP6 block – inhibitors of human SENP6 protease; Q9GZR1; Recombinant SENP6 catalytic domain, aminoluciferin luminescence; inhibition, % at 10 µM; hit rate 1.8% among 330,000;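 active means inhibition above about 50% at the single tested dose, limit read from the data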;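 further: plate controls were DMSO wells with enzyme for no effect and DMSO wells lacking enzyme for full effect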
SENP1 FRET inh – SENP1 (human) catalytic domain inhibition. recombinant SENP1 catalytic domain, CyPet-SUMO1-YPet FRET cleavage. hit rate 0.21% among 360,000. inhibition, % at 10 µM. Q9P0U3;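 active means inhibition at least 30% at 10 µM, raw YFP signal under a set limit, fluorescence ratio 0.5 to 1.5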;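 further: 0% = enzyme with DMSO and 100% = no enzyme wells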
Target sequence (Q9P0U3 419-644 limits assumed): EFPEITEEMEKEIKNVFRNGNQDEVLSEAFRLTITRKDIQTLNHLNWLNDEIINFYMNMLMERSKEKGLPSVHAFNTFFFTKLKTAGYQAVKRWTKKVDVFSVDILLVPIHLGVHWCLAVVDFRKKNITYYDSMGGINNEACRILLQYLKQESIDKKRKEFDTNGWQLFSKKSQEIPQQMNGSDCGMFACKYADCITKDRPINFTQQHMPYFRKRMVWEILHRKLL
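Material: hSENP1 catalytic domain, recombinant; medium: Tris pH 8 with BME, BSA, NP40 and catalase; compound: single concentration of 10 µM compound, 0.5% DMSO final; technique: FRET read of cyan and yellow fluorescence; timing: 50 min enzyme reaction, room temperature, light-protected; reagent: SFCypet-SUMO1-SFYpet substrate at 25 nM; control set: no-enzyme low, enzyme-DMSO high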
SENP8 block-2 – SENP8 (human) protease inhibition; Q96LD8; recombinant SENP8, Nedd8 substrate fluorescence; inhibition, % at 20 µM; hit rate 0.64% among 360,000; in the data active means inhibition mostly above about 40%, no sharp cut-off; inactive means mostly below about 27%
SENP8 confirm – confirmation of human SENP8 protease inhibitors. shares compounds with SENP7 block. Recombinant SENP8, Z-RLRGG-aminoluciferin luminescence, 60 min. inhibition, % at 12.5 µM. hit rate 40% among 6,200;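 active means mean inhibition across replicates above about 50%, limit read from the data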
SENP6 confirm – human SENP6 inhibition, confirmed | shares compounds with SENP7 block | recombinant SENP6, Z-RLRGG-aminoluciferin luminescence | inhibition, % at 12.5 µM | hit rate 58% among 6,200 | AID 488915
SENP7 confirm – human SENP7 inhibition, confirmed; shares compounds with SENP7 block; recombinant SENP7, Z-RLRGG-aminoluciferin luminescence, 40 min; inhibition, % at 12.5 µM; hit rate 69% among 6,200; AID 488917
Casp3 select – selectivity test for SENP inhibitors: human caspase-3 inhibition; shares compounds with SENP7 block; purified caspase-3, Z-DEVD-aminoluciferin luminescence, 60 min; inhibition, % at 12.5 µM; hit rate 60% among 6,200;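 active means mean inhibition above about 50%, limit read from the data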;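 further: plate controls were enzyme with DMSO for no effect and wells without caspase-3 for full effect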
SENP luc ctr – counter-screen for SENP inhibitors: luminescence interference; hit rate 39% among 6,200; AID 488919; shares compounds with SENP7 block; inhibition, % at 12.5 µM; Pre-incubated SENP8/Z-RLRGG-aminoluciferin, luciferase luminescence interference;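 active means mean inhibition above about 50% when retested at one dose, limit read from the data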;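 further: plate controls were DMSO wells with completed reaction for no effect and substrate without enzyme for full effect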
* = called active by the depositor; / = no result shown. Rows were chosen to be rich in hits. Some 2.5% of all compounds tested hit in one or more screens of this group.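 How the source made its calls, unless noted: active means mean inhibition above about 50% in the one-dose retest (limit read from the data); inactive means the rest.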

SMILES | SENP8 block-1 | SENP7 block | SENP6 block | SENP1 FRET inh | SENP8 block-2 | SENP8 confirm | SENP6 confirm | SENP7 confirm | Casp3 select | SENP luc ctr
Cc1ccc(-n2nc3c(n2)/C(=N/O)CC/C3=N\O)cc1 | 66* | 78* | 26 | 3 | -38 | 8 | 2 | 5 | 2 | 4
Fc1ccccc1-c1cc2ncccc2cn1 | 27 | 39 | 39 | -1 | 7 | / | / | / | / | /
O=C(Nc1ccc(Br)cc1F)c1ccc2c(c1)OCCO2 | 80* | 86* | 90* | 1 | 3 | -3 | 86* | 98* | 84* | 19
O=C1C=C(Nc2ccccc2)c2ccccc2C1=O | 73* | 46 | 81* | -1 | -392 | -8 | 87* | 72* | 21 | -6
COc1ccc(NC(=O)c2ccc3c(c2)OCO3)cc1Cl | 83* | 93* | 80* | 1 | 17 | 5 | 88* | 99* | 88* | 12
CCNC(=O)C1CCCN(C(=O)c2cc(F)cc(F)c2)CC1 (stereo not given) | / | / | / | 4 | 18 | / | / | / | / | /
COC(=O)c1sccc1NC(=O)c1ccc(C)o1 | -5 | -10 | -17 | 1 | -21 | / | / | / | / | /
O=C(COC(=O)[C@@H]1CCCN1C(=O)c1cccs1)Nc1cccc([N+](=O)[O-])c1 | 2 | 3 | 4 | 0 | 15 | / | / | / | / | /
COc1cc2ccccc2cc1C(=O)Nc1ccccc1Cl | 47 | 4 | 58* | -2 | -46 | 72* | 72* | 91* | / | 42
CCn1c(N)nc2c1c(=O)n(C)c(=O)n2C | 1 | -4 | -9 | -1 | 26 | / | / | / | / | /
O=C(CCNC(=O)c1ccc(Cl)cc1)Nc1cccc(S(=O)(=O)N2CCCCCC2)c1 | -8 | 7 | -9 | 0 | 4 | / | / | / | / | /
N#C/C(=C\c1ccc(O)cc1)c1nc2ccccc2o1 | 74* | 63* | 84* | -45 | -83 | 81* | 80* | 93* | 62* | 74*
CCOc1ccc(NC(=O)c2cccc(NC(=O)c3ccccc3)c2)cc1 | -8 | 6 | -8 | 0 | -3 | / | / | / | / | /
Cc1ncc([N+](=O)[O-])n1CC(=O)Nc1ccc(F)cc1F | -6 | 5 | 2 | 1 | 19 | / | / | / | / | /
CC(C)(C)c1ccc(C(=O)NCCC(=O)NCc2ccc(F)cc2)cc1 | / | / | / | 2 | 9 | / | / | / | / | /
Cn1c(COc2ccccc2Br)nc2ccccc21 | 60* | 49 | 69* | 2 | 14 | 52* | 71* | 91* | 63* | 31
C/C(=N\NC(=O)c1ccccc1O)c1cccs1 | 18 | 61* | 1 | -41 | -36 | 50* | 45 | 78* | 85* | 58*
Cc1ccccc1NC(=O)/C=C/c1cccs1 | 23 | 63* | -6 | 2 | 3 | 52* | 51* | 86* | 80* | 70*
COc1cccc(CNc2nc3cc(-c4ccccc4)sc3c(=O)n2C)c1 | / | / | / | 1 | -125 | / | / | / | / | /
O=C(N/N=C/c1ccc2c(c1)OCO2)C(=O)Nc1ccccc1Cl | 23 | -6 | 0 | 1 | -96 | / | / | / | / | /
C[C@@H]1CNC(=O)c2c(C(=O)N[C@H](C)c3ccccc3)ncn21 | / | / | / | 1 | 4 | / | / | / | / | /
COc1cc(C(=O)N2CCN(c3ccccc3)CC2)c2ccccc2n1 | / | / | / | 4 | 1 | / | / | / | / | /
CC1=C(C(=O)Nc2ccccc2C(=O)NCCCOC(C)C)SCCO1 | 2 | -6 | -7 | 1 | 9 | / | / | / | / | /
O=C(O)c1ccc2c(c1)OCCCO2 | -3 | -3 | -13 | 2 | 18 | / | / | / | / | /
CCNC(=S)NNC(=O)c1cc(-c2cccc(OC)c2)nc2ccccc12 | 41 | 11 | 57* | 2 | -56 | 64* | 60* | 79* | 85* | 71*
SMILES | SENP8 block-1 | SENP7 block | SENP6 block | SENP1 FRET inh | SENP8 block-2 | SENP8 confirm | SENP6 confirm | SENP7 confirm | Casp3 select | SENP luc ctr
Cc1noc(C)c1C(=O)Nc1nc2ccc(S(C)(=O)=O)cc2s1 | 38 | 62* | 66* | 0 | -183 | 60* | 56* | 85* | 85* | 62*
CCC1Oc2ccccc2N(CC(=O)NCc2ccco2)C1=O (stereo not given) | -10 | -7 | -4 | 0 | 13 | / | / | / | / | /
N#C/C(=N\Nc1ccc(S(=O)(=O)N2CCOCC2)cc1)C(N)=S | 10 | 3 | -5 | 3 | 36 | / | / | / | / | /
O=C(Nc1scc(-c2ccc(F)cc2)c1C(=O)O)c1ccco1 | 71* | 46 | 86* | -1 | -114 | -6 | 77* | 93* | 87* | 81*
CC(=O)Nc1ccc(S(=O)(=O)/N=C2\C(=O)c3ccccc3C([O-])=C2n2cc[n+](-c3ccccn3)c2)cc1 | 53* | 36 | 77* | -24 | 56* | 70* | 88* | 61* | 54* | 4
Cn1c(CNc2ccccc2)nc2ccccc21 | -16 | -2 | 18 | -3 | -4 | / | / | / | / | /
COc1ccc(-c2cc3nc4n(c(=O)c3s2)CCC4)cc1 | 91* | 96* | 95* | 0 | -337 | 12 | 62* | 81* | 76* | 12
NC1CCN(c2c(F)cc3c(=O)c(C(=O)O)cn(C4CC4)c3c2Cl)C1 (stereo not given) | -5 | 67* | -9 | 1 | -18 | -3 | 4 | -5 | -2 | -6
FC(F)(F)c1ccccc1Cc1c(-c2ccc(Cl)cc2)nc2c3ccccc3ccn12 | / | / | / | -48 | -266 | / | / | / | / | /
CN(C)S(=O)(=O)c1ccc(Cl)c(C(=O)NNC(=O)c2ccc3c(c2)OCO3)c1 | -1 | 2 | -7 | 0 | 13 | / | / | / | / | /
COc1cccc(NC(=O)c2cc3ccccc3oc2=O)c1 | 90* | 100* | 94* | 4 | 17 | -8 | 4 | -3 | 10 | 5
Cc1cc(=O)[nH]c(N/N=C/c2sccc2C)n1 | 23 | 56* | 64* | 4 | 2 | 41 | 39 | 79* | 81* | 49
O=C(NCCC(=O)N1CCN(c2ccccn2)CC1)c1ccc(Cl)cc1 | -1 | 7 | -17 | 0 | -8 | / | / | / | / | /
COc1ccc(CCNC(=O)c2ccc3c(c2)S(=O)(=O)N=C2CCCCCN23)cc1OC | / | / | / | 1 | 14 | / | / | / | / | /
CCOC(=O)Nc1ccc(C(=O)Oc2ccccc2)c(O)c1 | 21 | 53* | 43 | 1 | 1 | 29 | 33 | 69* | 20 | 43
